Measured values from ChEMBL document CHEMBL1148475, “Nonpeptide luteinizing hormone-releasing hormone antagonists derived from erythromycin A: design, synthesis, and biological activity of cladinose replacement analogues” (J Med Chem, 2004).

Assays:
[1] = molecular target: T1, Gonadotropin-releasing hormone receptor (Homo sapiens, UniProt P30968); assay: In vitro binding affinity to human luteinizing hormone-releasing hormone (LHRH) receptor cloned in CHO cells; assay type: cell-based
T1 sequence (P30968 whole entry): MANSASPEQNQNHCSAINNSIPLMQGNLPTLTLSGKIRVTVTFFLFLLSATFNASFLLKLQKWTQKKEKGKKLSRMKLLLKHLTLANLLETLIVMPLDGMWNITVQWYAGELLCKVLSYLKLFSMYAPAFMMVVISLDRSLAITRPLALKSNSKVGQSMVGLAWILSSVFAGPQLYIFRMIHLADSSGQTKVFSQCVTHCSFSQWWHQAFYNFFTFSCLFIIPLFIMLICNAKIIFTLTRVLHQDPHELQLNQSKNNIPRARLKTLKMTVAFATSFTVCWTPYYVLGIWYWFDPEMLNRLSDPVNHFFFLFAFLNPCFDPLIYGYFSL

[2] = molecular target: T2, Gonadotropin-releasing hormone receptor (Rattus norvegicus, UniProt P30969); assay: In vitro binding affinity to rat luteinizing hormone-releasing hormone (LHRH) receptor cloned in CHO cells; assay type: cell-based
T2 sequence (P30969 whole entry): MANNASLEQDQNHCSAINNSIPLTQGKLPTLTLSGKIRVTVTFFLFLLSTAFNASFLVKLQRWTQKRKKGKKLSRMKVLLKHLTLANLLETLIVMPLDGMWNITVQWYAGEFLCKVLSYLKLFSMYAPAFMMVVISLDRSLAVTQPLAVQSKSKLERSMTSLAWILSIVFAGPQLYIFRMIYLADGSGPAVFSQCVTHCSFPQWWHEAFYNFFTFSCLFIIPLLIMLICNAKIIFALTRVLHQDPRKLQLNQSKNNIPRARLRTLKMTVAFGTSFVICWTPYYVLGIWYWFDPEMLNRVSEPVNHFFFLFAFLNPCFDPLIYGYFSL

[3] = molecular target: Gonadotropin-releasing hormone receptor (Rattus norvegicus, UniProt P30969); assay: In vitro binding ability against Luteinizing hormone-releasing hormone release in rat pituitary cells; assay type: cell-based, Pituitary gland cell; settings: read-out: pA2 (converted)
How it was run: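 Functional antagonism of LH release measured in cultured rat pituitary cells; potency expressed as pA2.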

[4] = molecular target: T1, Gonadotropin-releasing hormone receptor; assay: In vitro binding affinity was determined against human Luteinizing hormone-releasing hormone (LHRH) receptor cloned in CHO cells; assay type: cell-based

| Structure (SMILES) | Ki [1] | Ki [2] | Kb [3] | Ki [4] | Log Ki ([1]; cho) |
| --- | --- | --- | --- | --- | --- |
| CC[C@H]1OC(=O)[C@H](C)[C@@H](OC(=O)N2C(=O)OC[C@H]2CC(C)C)[C@H](C)[C@@H](OC2O[C@H](C)C[C@H](N(C)C(C)C)[C@H]2O)[C@@](C)(OC)C[C@@H](C)C(=O)[C@H](C)[C@H]2N(CCc3ccc(Cl)cc3)C(=O)O[C@]12C (stereo partly drawn) | 275 nM | 692 nM |  |  |  |
| CC[C@H]1OC(=O)[C@H](C)[C@@H](O)[C@H](C)[C@@H](OC2O[C@H](C)C[C@H](N(C)C(C)C)[C@H]2O)[C@@](C)(OC)C[C@@H](C)C(=O)[C@H](C)[C@H]2N(CCc3ccc(Cl)cc3)C(=O)O[C@]12C (stereo partly drawn) | 10000 nM | 2510 nM |  |  |  |
| CCC1CN(C(=O)O[C@H]2[C@H](C)[C@@H](OC3O[C@H](C)C[C@H](N(C)C(C)C)[C@H]3O)[C@@](C)(OC)C[C@@H](C)C(=O)[C@H](C)[C@H]3N(CCc4ccc(Cl)cc4)C(=O)O[C@]3(C)[C@@H](CC)OC(=O)[C@@H]2C)C(=O)O1 (stereo partly drawn) | 562 nM | 18.2 nM |  |  |  |
| CC[C@H]1OC(=O)[C@H](C)[C@@H](OC(=O)CC(C)C)[C@H](C)[C@@H](OC2O[C@H](C)C[C@H](N(C)C(C)C)[C@H]2O)[C@@](C)(OC)C[C@@H](C)C(=O)[C@H](C)[C@H]2N(CCc3ccc(Cl)cc3)C(=O)O[C@]12C (stereo partly drawn) | 2040 nM | 141 nM |  |  |  |
| CC[C@H]1OC(=O)[C@H](C)[C@@H](OC(=O)N2C(=O)OC[C@@H]2C)[C@H](C)[C@@H](OC2O[C@H](C)C[C@H](N(C)C(C)C)[C@H]2O)[C@@](C)(OC)C[C@@H](C)C(=O)[C@H](C)[C@H]2N(CCc3ccc(Cl)c(Cl)c3)C(=O)O[C@]12C (stereo partly drawn) | 15.1 nM | 0.234 nM | 1.78 nM |  |  |
| CC[C@H]1OC(=O)[C@H](C)[C@@H](OC(=O)N2C(=O)OC[C@@H]2C)[C@H](C)[C@@H](OC2O[C@H](C)C[C@H](N(C)C3CCCC3)[C@H]2O)[C@@](C)(OC)C[C@@H](C)C(=O)[C@H](C)[C@H]2N(CCc3ccc(Cl)cc3)C(=O)O[C@]12C (stereo partly drawn) | 38 nM | 1.17 nM |  |  |  |
| CC[C@H]1OC(=O)[C@H](C)[C@@H](OC(=O)N2CCCC2)[C@H](C)[C@@H](OC2O[C@H](C)C[C@H](N(C)C(C)C)[C@H]2O)[C@@](C)(OC)C[C@@H](C)C(=O)[C@H](C)[C@H]2N(CCc3ccc(Cl)cc3)C(=O)O[C@]12C (stereo partly drawn) | 1620 nM | 112 nM |  |  |  |
| CC[C@H]1OC(=O)[C@H](C)[C@@H](OC(=O)N2C(=O)OC[C@@H]2C)[C@H](C)[C@@H](OC2O[C@H](C)C[C@H](N(C)C3CCCC3)[C@H]2O)[C@@](C)(OC)C[C@@H](C)C(=O)[C@H](C)[C@H]2N(CCc3ccc(Cl)c(Cl)c3)C(=O)O[C@]12C (stereo partly drawn) | 5.62 nM | 0.692 nM | 0.135 nM |  |  |
| CC[C@H]1OC(=O)[C@H](C)[C@@H](OC(=O)N2CCOCC2)[C@H](C)[C@@H](OC2O[C@H](C)C[C@H](N(C)C(C)C)[C@H]2O)[C@@](C)(OC)C[C@@H](C)C(=O)[C@H](C)[C@H]2N(CCc3ccc(Cl)cc3)C(=O)O[C@]12C (stereo partly drawn) | 5620 nM | 427 nM |  |  |  |
| CC[C@H]1OC(=O)[C@H](C)[C@@H](OC(=O)N2CCNC2=O)[C@H](C)[C@@H](OC2O[C@H](C)C[C@H](N(C)C(C)C)[C@H]2O)[C@@](C)(OC)C[C@@H](C)C(=O)[C@H](C)[C@H]2N(CCc3ccc(Cl)cc3)C(=O)O[C@]12C (stereo partly drawn) | 2040 nM | 219 nM |  |  |  |
| CC[C@H]1OC(=O)[C@H](C)[C@@H](OC(=O)N2CCOC2)[C@H](C)[C@@H](OC2O[C@H](C)C[C@H](N(C)C(C)C)[C@H]2O)[C@@](C)(OC)C[C@@H](C)C(=O)[C@H](C)[C@H]2N(CCc3ccc(Cl)cc3)C(=O)O[C@]12C (stereo partly drawn) |  |  |  | 200 nM |  |
| CC[C@H]1OC(=O)[C@H](C)[C@@H](OC(=O)N2C(=O)OCC2(C)C)[C@H](C)[C@@H](OC2O[C@H](C)C[C@H](N(C)C(C)C)[C@H]2O)[C@@](C)(OC)C[C@@H](C)C(=O)[C@H](C)[C@H]2N(CCc3ccc(Cl)cc3)C(=O)O[C@]12C (stereo partly drawn) | 79.4 nM | 8.91 nM |  |  |  |
| CC[C@H]1OC(=O)[C@H](C)[C@@H](OC(=O)N2C(=O)OC[C@@H]2C)[C@H](C)[C@@H](OC2O[C@H](C)C[C@H](N(C)CC3CC3)[C@H]2O)[C@@](C)(OC)C[C@@H](C)C(=O)[C@H](C)[C@H]2N(CCc3ccc(F)c(Cl)c3)C(=O)O[C@]12C (stereo partly drawn) | 0.331 nM | 0.107 nM | 0.479 nM |  |  |
| CC[C@H]1OC(=O)[C@H](C)[C@@H](OC(=O)N2CCOC2=O)[C@H](C)[C@@H](OC2O[C@H](C)C[C@H](N(C)C(C)C)[C@H]2O)[C@@](C)(OC)C[C@@H](C)C(=O)[C@H](C)[C@H]2N(CCc3ccc(Cl)cc3)C(=O)O[C@]12C (stereo partly drawn) | 115 nM | 2.14 nM |  |  |  |
| CC[C@H]1OC(=O)[C@H](C)[C@@H](OC(=O)N2C(=O)OC[C@@H]2C)[C@H](C)[C@@H](OC2O[C@H](C)C[C@H](N(C)C(C)C)[C@H]2O)[C@@](C)(OC)C[C@@H](C)C(=O)[C@H](C)[C@H]2N(CCc3ccc(Cl)cc3)C(=O)O[C@]12C (stereo partly drawn) | 18.6 nM | 2.88 nM |  |  |  |
| CC[C@H]1OC(=O)[C@H](C)[C@@H](OC(=O)N2CCOC2C)[C@H](C)[C@@H](OC2O[C@H](C)C[C@H](N(C)C(C)C)[C@H]2O)[C@@](C)(OC)C[C@@H](C)C(=O)[C@H](C)[C@H]2N(CCc3ccc(Cl)cc3)C(=O)O[C@]12C (stereo partly drawn) | 794 nM | 120 nM |  |  |  |
| CC[C@H]1OC(=O)[C@H](C)[C@@H](OC(=O)N2C(=O)O[C@H](C)[C@@H]2C)[C@H](C)[C@@H](OC2O[C@H](C)C[C@H](N(C)C(C)C)[C@H]2O)[C@@](C)(OC)C[C@@H](C)C(=O)[C@H](C)[C@H]2N(CCc3ccc(Cl)cc3)C(=O)O[C@]12C (stereo partly drawn) |  | 2.88 nM |  |  | < -7 |
| CC[C@H]1OC(=O)[C@H](C)[C@@H](OC2C[C@@](C)(OC)[C@@H](O)[C@H](C)O2)[C@H](C)[C@@H](OC2O[C@H](C)C[C@H](N(C)C(C)C)[C@H]2O)[C@@](C)(OC)C[C@@H](C)C(=O)[C@H](C)[C@H]2N(CCc3ccc(Cl)cc3)C(=O)O[C@]12C (stereo partly drawn) | 22.4 nM | 4.47 nM |  |  |  |
| CC[C@H]1OC(=O)[C@H](C)[C@@H](OC(=O)C2CCCC2)[C@H](C)[C@@H](OC2O[C@H](C)C[C@H](N(C)C(C)C)[C@H]2O)[C@@](C)(OC)C[C@@H](C)C(=O)[C@H](C)[C@H]2N(CCc3ccc(Cl)cc3)C(=O)O[C@]12C (stereo partly drawn) | 631 nM | 50.1 nM |  |  |  |
| CC[C@H]1COC(=O)N1C(=O)O[C@H]1[C@H](C)[C@@H](OC2O[C@H](C)C[C@H](N(C)C(C)C)[C@H]2O)[C@@](C)(OC)C[C@@H](C)C(=O)[C@H](C)[C@H]2N(CCc3ccc(Cl)cc3)C(=O)O[C@]2(C)[C@@H](CC)OC(=O)[C@@H]1C (stereo partly drawn) | 66.1 nM | 6.31 nM |  |  |  |
| CC[C@H]1OC(=O)[C@H](C)[C@@H](OC(=O)N2C(=O)OC[C@@H]2C)[C@H](C)[C@@H](O[C@@H]2O[C@H](C)C[C@H](N(C)CC3CC3)[C@H]2O)[C@@](C)(OC)C[C@@H](C)C(=O)[C@H](C)[C@H]2N(CCc3ccc(Cl)c(Cl)c3)C(=O)O[C@]12C | 1.86 nM | 0.676 nM | 1.74 nM |  |  |
| CC[C@H]1OC(=O)[C@H](C)[C@@H](OC(=O)C2CCOC2)[C@H](C)[C@@H](OC2O[C@H](C)C[C@H](N(C)C(C)C)[C@H]2O)[C@@](C)(OC)C[C@@H](C)C(=O)[C@H](C)[C@H]2N(CCc3ccc(Cl)cc3)C(=O)O[C@]12C (stereo partly drawn) | 214 nM | 14.1 nM |  |  |  |
| CC[C@H]1OC(=O)[C@H](C)[C@@H](OC(=O)N2CCN(C)C2=O)[C@H](C)[C@@H](OC2O[C@H](C)C[C@H](N(C)C(C)C)[C@H]2O)[C@@](C)(OC)C[C@@H](C)C(=O)[C@H](C)[C@H]2N(CCc3ccc(Cl)cc3)C(=O)O[C@]12C (stereo partly drawn) | 4680 nM | 1230 nM |  |  |  |
| CC[C@H]1OC(=O)[C@H](C)[C@@H](OC(=O)N2C(=O)OC[C@H]2C)[C@H](C)[C@@H](OC2O[C@H](C)C[C@H](N(C)C(C)C)[C@H]2O)[C@@](C)(OC)C[C@@H](C)C(=O)[C@H](C)[C@H]2N(CCc3ccc(Cl)cc3)C(=O)O[C@]12C (stereo partly drawn) | 49 nM | 5.25 nM |  |  |  |
| CC[C@H]1OC(=O)[C@H](C)[C@@H](OC(=O)N2CC(C)OC2=O)[C@H](C)[C@@H](OC2O[C@H](C)C[C@H](N(C)C(C)C)[C@H]2O)[C@@](C)(OC)C[C@@H](C)C(=O)[C@H](C)[C@H]2N(CCc3ccc(Cl)cc3)C(=O)O[C@]12C (stereo partly drawn) | 36.3 nM | 7.94 nM |  |  |  |
